Rows were chosen to be rich in hits. Some 2.3% of all compounds tested hit in one or more screens of this group.
TPT1 inh – C. albicans TPT1 enzyme inhibition; inhibition, % at 5 µM; recombinant caTPT1, FP RNA substrate dephosphorylation; 300,000 tested, 0.81% active;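 active = inhibition above the mean of all tested compounds plus 3 SD, set per screening campaign, cut at about 24% in these data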;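 note: plate controls were DMSO alone for no effect and ferristatin control at 100 nM for full effect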
Rpn11 block – inhibitors of human proteasome Rpn11 | O00487 | human 26S proteasome, Ub4-pepOG fluorescence polarization; 20S core pre-blocked with epoxomicin | calls only at 20 µM | 360,000 tested, 0.59% active | AID 588493;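 active = inhibition at 20 µM, scaled to each plate's controls, above about 33%, limit read from the data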
CSN inh – inhibitors of human CSN-mediated cullin deneddylation; 360,000 tested, 0.38% active; Purified CSN, SCF-Nedd8-OG deneddylation, fluorescence polarization; Q92905; inhibition, % at 12.5 µM;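 active = pattern-corrected inhibition above about 35%, with an unprinted fluorescence ratio check between 0.5 and 1.5, limit read from the data, passing the limit was not always enough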;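 note: 0% = enzyme with substrate and 100% = substrate without enzyme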
Target sequence (Q92905 whole entry, looked up, one chain of several): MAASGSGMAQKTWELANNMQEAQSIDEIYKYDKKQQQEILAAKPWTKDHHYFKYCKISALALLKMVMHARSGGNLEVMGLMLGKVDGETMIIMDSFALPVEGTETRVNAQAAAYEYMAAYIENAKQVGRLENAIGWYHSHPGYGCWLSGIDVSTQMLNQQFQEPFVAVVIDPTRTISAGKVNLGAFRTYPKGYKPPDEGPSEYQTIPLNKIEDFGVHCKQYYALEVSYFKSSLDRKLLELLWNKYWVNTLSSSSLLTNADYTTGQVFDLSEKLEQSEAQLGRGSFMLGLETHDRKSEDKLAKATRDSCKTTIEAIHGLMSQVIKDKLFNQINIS
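Assay system: purified human Csn5 enzyme expressed in HEK293T cells; Input: 0.24 nM Csn5 enzyme, final concentration; Reagent: 10 nM SCFSkp2-Nedd8OG; Compound dosing: 12.5 µM single point; Times: reaction 90 min, room temperature; Technique: fluorescence polarization readout.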
CRFBP-R2 block – blocks CRF-induced signaling of the CRF-BP/CRF-R2 complex; HEK293 CRF-R2/CRF-BP, CRF-induced calcium fluorescence; inhibition, % at 11.8 µM; 350,000 tested, 0.59% active; AID 588475;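 active = inhibition of the ligand-induced calcium signal above about 50% at the single tested concentration, limit read from the data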
CRFR2-BP ag – agonists of human CRF-binding protein/CRF-R2 receptor complex; HEK293 CRF-R2/CRF-BP, calcium dye fluorescence (FLIPR); percent of saturating CRF peptide response; activation, % at 13.2 µM; 350,000 tested, 0.46% active;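 active = activation of at least 50%, plus an integration ratio under a set limit after plate pattern correction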;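 note: plate controls were neutral control wells without compound for no effect and CRF at EC100 for full effect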
HNF4A DNA FP – change in binding of human HNF4 alpha to DNA; AID 1224865; activity change, % at 10 µM; HNF4a-FITC DNA binding, fluorescence polarization, 1 h; 360,000 tested, 0.3% active; P41235; in the data active = activity change above about 30%, passing the limit was not always enough
An asterisk follows results filed as active; i = inactive; . = not tested or not shown.

SMILES | TPT1 inh | Rpn11 block | CSN inh | CRFBP-R2 block | CRFR2-BP ag | HNF4A DNA FP
CCOC(=O)c1cc(-c2ccccc2)sc1NC(=S)Nc1cc(C)ccn1 | -3.2 | . | 16.2 | -19.7 | 3.1 | 47.0*
O=C(Nc1nnc(C(F)(F)F)s1)c1ccc(Br)s1 | 0.4 | i | -4.3 | 54.3* | 97.9* | 2.0
CCOc1ccccc1NC(=O)NC(C)c1ccncc1 (stereo not given) | -1.6 | i | 3.9 | 1.5 | -1.0 | 1.4
CC1=NN(c2ccc(Cl)c(C(=O)O)c2)C(=O)/C1=C\c1ccc(-c2ccc(C(=O)O)cc2)o1 | . | i | 18.8 | -0.7 | -1.3 | -13.8
Cc1cc(C)cc(NS(=O)(=O)c2ccc3[nH]cc(C(=O)N4CCc5ccccc54)c(=O)c3c2)c1 | -0.7 | i | 0.1 | -101.3 | 61.0* | -0.7
O=C(O)CNC(=O)/C(=C/c1cccc([N+](=O)[O-])c1)NC(=O)c1ccco1 | -2.1 | i | 4.7 | 14.8 | -0.1 | -4.4
O=c1oc2ccccc2c(O)c1CN1CCCCC1 | -0.1 | i | -0.1 | 17.7 | 2.3 | 3.7
CCOC(=O)NC(O)C(=O)c1ccc(F)cc1 (stereo not given) | -0.3 | i | -3.0 | 30.0 | -4.0 | -2.0
Cc1ccc(C(=O)Nc2cccnc2Cl)cc1Cl | -3.8 | i | -0.1 | 5.1 | -0.8 | 1.5
O=C(O)c1cccc(NC(=S)NC(=O)c2ccc(-c3ccc(Cl)cc3)o2)c1 | -0.3 | i | 6.8 | 27.4 | -6.5 | 8.3
C(=N\Nc1nc(-c2ccccc2)cs1)/c1ccncc1 | -2.8 | i | -3.3 | 1.1 | -1.5 | 6.7
CCOc1ccc2[nH]c(C)cc(=O)c2c1 | 0.3 | i | -1.3 | 1.0 | 2.1 | -0.1
CCc1ccc(NS(=O)(=O)c2ccc3[nH]cc(C(=O)N4CCc5ccccc54)c(=O)c3c2)cc1 | -0.5 | i | -9.0 | -47.9 | 1.3 | 0.5
Cc1ccc(S(=O)(=O)N2CCCCCC2)cc1[N+](=O)[O-] | 1.2 | i | -4.8 | 58.1* | -1.0 | -2.7
CCCCCCCOC(=O)C[N+](C)(C)CCOC1CC2CCC1(C)C2(C)C (stereo not given) | . | i | 3.1 | -158.2 | 111.5* | 0.5
CC(=O)Nc1cccc(OCC(O)Cn2cnc3ccccc32)c1 (stereo not given) | 1.5 | i | 58.4* | 2.4 | 3.3 | -2.9
CN1CCN(c2ccc(CNC(=O)c3ccc4c(c3)OCCO4)cc2)CC1 | -5.6 | i | 35.6* | -9.6 | 3.9 | 0.0
c1cc[n+](CCC[n+]2ccccc2)cc1 | 1.3 | i | -5.2 | 6.9 | 1.5 | -6.8
CCc1ccc2c(c1)C1(SC(NC(C)=O)=NN1C(C)=O)C(=O)N2CC (stereo not given) | 0.9 | i | 55.6* | -2.3 | -0.2 | -0.4
COc1ccc(-n2c(O)c(/C=N/Nc3nc(C)cc(C)n3)c3ccccc3c2=O)cc1OC | 1.5 | i | -3.4 | -0.5 | 1.3 | -2.3
O=C(c1ccc(N2CCCC2)c([N+](=O)[O-])c1)N1CCN(c2ccccn2)CC1 | -1.8 | i | 4.3 | 15.8 | 0.3 | 4.6
CCN(C(=O)CN1C(=O)COc2ccc(S(=O)(=O)N3CCCCCC3)cc21)c1cccc(C)c1 | -4.0 | i | 6.3 | -48.3 | 55.5* | 1.6
COc1ccc(CNc2cc(C)ccc2C)c(OC)c1OC | 2.3 | i | -1.7 | 33.3 | 1.4 | 1.7
O=C1CC(c2ccccc2)SC(N(c2ccccc2)c2ccccc2)=N1 (stereo not given) | -0.1 | i | -3.9 | 55.8* | -2.6 | -0.2
CC(C)n1c(O)c(N=NC(=O)C2COc3ccccc3O2)c2ccccc21 (stereo not given) | 0.6 | i | 0.0 | 68.4* | -5.7 | 1.9
Cc1c2cc(O)c(=O)cc-2oc2cc(O)c(O)cc12 | -25.2 | i | -74.7 | -22.3 | 17.7 | -83.6
CCN(c1ccccc1)S(=O)(=O)c1ccc(Cl)c(NC(=O)Nc2ccc(Cl)cc2C#N)c1 | 0.3 | i | -10.9 | 71.2* | -0.1 | 1.4
Cc1ccc(C(=O)C=Cc2cccc(C)c2)cc1 | . | i | 11.6 | 59.5* | -0.8 | -0.1
CC(C)N(C(=O)[C@H]1C[C@H](CC(=O)NCc2ccco2)C(=O)N2CCc3c([nH]c4cc(CCC(=O)N(C)C)ccc34)[C@]12C)C(C)C | . | i | 3.6 | 59.7* | -3.4 | -0.3
CCN(CC)CC(O)CN(c1ccccc1)S(=O)(=O)c1ccc2ccccc2c1 (stereo not given) | 3.1 | i | -2.6 | -7.2 | -0.2 | 1.5
